High-throughput results deposited in PubChem by The Scripps Research Institute Molecular Screening Center.
Only some compounds are listed: those with a hit (about 2.7% of all), similar ones and a draw of the others.
OX1R antag-1: human HCRTR1 antagonism. CHO/OX1R cells, Fluo-8 calcium fluorescence, orexin A. inhibition, % at 5 µM. 0.43% of 330,000 active;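 active = inhibition above its plate's threshold, mean inhibition of all tested compounds on the plate plus 3 SD, cut at about 37% in these data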
Target sequence (O43613 whole entry, looked up): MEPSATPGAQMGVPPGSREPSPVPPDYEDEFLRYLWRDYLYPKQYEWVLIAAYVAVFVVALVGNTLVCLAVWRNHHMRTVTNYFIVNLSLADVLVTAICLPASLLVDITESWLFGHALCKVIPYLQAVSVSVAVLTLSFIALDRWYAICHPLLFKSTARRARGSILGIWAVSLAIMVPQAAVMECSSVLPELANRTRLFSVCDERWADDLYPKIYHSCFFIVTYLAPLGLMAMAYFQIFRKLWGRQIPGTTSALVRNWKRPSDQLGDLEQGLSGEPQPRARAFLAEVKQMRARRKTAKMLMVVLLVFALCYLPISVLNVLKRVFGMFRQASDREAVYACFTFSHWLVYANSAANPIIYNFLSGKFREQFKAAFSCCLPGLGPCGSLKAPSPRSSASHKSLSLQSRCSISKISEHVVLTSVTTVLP
OXTR agonist: activates the human oxytocin receptor; P30559; CHO-OTR cells, Fluo-8 calcium fluorescence; normalized: DMSO 0%, oxytocin 100%; activation, % at 3 µM; 0.32% of 320,000 active;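 active = activation above the mean of all tested compounds plus 3 SD, cutoff set per screening run, cut at about 20% in these data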;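 note: peak over basal fluorescence ratio from a 100 s FLIPR kinetic read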
V1aR counter: counter-screen for oxytocin receptor agonists: human V1a receptor agonists; AID 2797; activation, % at 3 µM; 0.25% of 320,000 active; P37288; CHO-V1R cells, Fluo-8 calcium fluorescence, agonist mode; 0% DMSO, 100% 3 nM vasopressin;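 active = activation above the mean activation of all tested compounds plus 3 SD, per screening run, cut at about 20% in these data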;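 note: signal is peak over basal fluorescence ratio across a 100 second FLIPR read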
OXTR potentiator: human OXTR potentiation; CHO-OTR cells, Fluo-8 calcium fluorescence, potentiator mode; 0% = oxytocin EC15, 100% = EC100; activation, % at 3 µM; 0.061% of 320,000 active; AID 2445;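 active = activation above that plate's cutoff, the mean activation of tested compounds plus 3 SD, cut at about 6.6% in these data, passing the limit was not always enough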
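Material: CHO-OTR cells, human receptor; compound dosing: single dose, 3.0 µM nominal final compound concentration; schedule: 6 min compound pre-incubation at room temperature, 100 s kinetic read; measured by: kinetic Fluo-8 calcium fluorescence; read-out basis: % activation vs EC15 and EC100 oxytocin; controls: EC15 oxytocin alone as 0%, 75 nM oxytocin as 100%; replicates: singlicate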
CHO parental Ca: counter-screen for OX1R antagonists: effect in parental CHO cells; 0.63% of 330,000 active; AID 463079; parental CHO-K1, ATP-induced calcium, Fluo-8 fluorescence; inhibition, % at 5.6 µM;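 active = inhibition above that plate's mean sample inhibition plus 3 SD, cut at about 26% in these data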
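Measured by: calcium-sensitive Fluo-8 fluorescence / Test system: CHO parental line / Controls: ATP-challenged DMSO wells low, unchallenged DMSO wells high / Measure: % inhibition / Compound: single nominal dose of 5.6 µM per compound / Replicates: single well per compound, no replicates / Reagent: ATP as calcium-mobilizing challenge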
OX1R antag-2: blocks the human orexin 1 receptor. O43613. OX1R-expressing cells, FRET antagonist read-out. inhibition, % at 6.6 µM. 1.8% of 330,000 active. AID 485270; in the data active = inhibition mostly above about 38%, no sharp cut-off; inactive = mostly below about 40%
Large screens that a line does not name were inactive; ! = repeats disagree.

COc1ccccc1-c1ccc(SCc2cccc(C)c2)nn1	CHO parental Ca 47.9
O=C(O)CNC(=S)NCc1ccccc1	none
CC(=O)c1ccc(NC(=O)/C(Cl)=C/c2ccccc2)cc1	CHO parental Ca 42
CC(C)COc1ccc(/C(=N/O)c2ccccc2)cc1	CHO parental Ca 33
Cc1ccc(CNC(=O)c2cc3c(=O)n4ccccc4nc3n(Cc3ccco3)c2=N)cc1	none
O=C(C[C@H]1C/C=C\C[C@H](Cc2ccc(F)cc2)C(=O)O[C@@H](c2ccccc2)CNC1=O)N[C@H](CO)Cc1ccccc1	OXTR agonist 44.6, V1aR counter 59.8
C=Cc1ccc(Cn2nc(-c3ccccc3)ccc2=O)cc1	CHO parental Ca 50
CN(C)CCCNC(=S)NCC(c1ccc(Cl)cc1Cl)c1c[nH]c2ccccc12 (stereo unspecified)	OX1R antag-1 39.1, CHO parental Ca 43.2
O=C(NCC(c1cccs1)N1CCOCC1)c1ccccc1NS(=O)(=O)c1ccc(Cl)c([N+](=O)[O-])c1 (stereo unspecified)	OX1R antag-2 44.9
CC(C)CN(C(=O)CSc1nnc(-c2ccco2)o1)c1c(N)n(Cc2ccccc2)c(=O)[nH]c1=O	OX1R antag-2 68
COc1ccc(Cl)cc1C(=O)OCC(=O)Nc1sccc1C(N)=O	none
COc1ccc2c(C)cc(SCC(=O)NC3CCCC3)nc2c1	none
CN(C(=O)COc1ccccc1C(=O)NCCOc1ccccc1)c1ccccc1	OX1R antag-1 78.4, CHO parental Ca 92.3, OX1R antag-2 80.0
Cc1ccc(Nc2cc(C)nc3nc(C)nn23)cc1	OXTR potentiator 12
CCn1c(SCC(=O)Nc2nc(-c3ccc(C)cc3)cs2)nnc1-c1ccccc1O	CHO parental Ca 32.9
CCOc1ccc(NS(=O)(=O)c2ccc(C(=O)NCC(c3cccs3)N3CCOCC3)cc2)cc1 (stereo unspecified)	OXTR agonist 25.6, V1aR counter 25.8
Cc1cc(C)n2nc(SCC(=O)NC(=O)c3ccccc3)nc2n1	none
Cc1cccc2c1cnn2C(=O)CCC(=O)NCC(C)c1ccccc1 (stereo unspecified)	none
CC1=NNC(=O)/C1=C\c1cn(-c2ccccc2)nc1-c1ccccc1	OX1R antag-1 96, CHO parental Ca 92
Cc1nc(SCc2nc3ccccc3[nH]2)c2oc3ccc(Br)cc3c2n1	none
CCC(NC(=O)C(C)NC)C(=O)N1CCCC1C(=O)NC1CCCc2ccccc21 (stereo unspecified)	none
Cc1ccc(CNC(=O)CSc2ccc(-c3cccs3)nn2)cc1	OX1R antag-2 51
CN(CC(=O)Nc1c(Cl)cccc1Cl)C(=O)CCc1nc2sc3c(c2c(=O)[nH]1)CCCC3	none
COc1ccc(NCc2cc3cc(OC)ccc3[nH]c2=O)cc1	OX1R antag-2 47
CN(C(=S)Nc1ccc(Oc2ccccc2)cc1)C1CCCCC1	CHO parental Ca 29
Cc1ccc(SCCC(=O)NNC(=O)c2ccccc2F)cc1	none
CCOc1ccc(NC(=O)CCc2nnc3ccc(N4CCC5(CC4)OCCO5)nn23)cc1	none
CN(C(=O)COC(=O)CNC(=O)c1cccs1)c1c(N)n(Cc2ccccc2)c(=O)[nH]c1=O	none
Nc1nc(CN2CCN(c3ccccc3)CC2)nc(N2CCCc3ccccc32)n1	none
Cc1nc2c(Br)cc(Br)cc2cc1O	OX1R antag-2 55
Cc1ccc(C(C)C)cc1NC(=O)Nc1ccc([N+](=O)[O-])cc1	CHO parental Ca 55
Cc1c(C(=O)N2CCCCC2)nn(-c2ccc(Cl)cc2)c(=O)c1C#N	OX1R antag-2 61
Cc1ccc2nc(/C(C#N)=C\c3ccc(N4CCOCC4)o3)[nH]c2c1	OXTR agonist 43, V1aR counter 30
CCCOC(=O)c1cccc(NC(=O)COc2ccc([N+](=O)[O-])cc2)c1	CHO parental Ca 31.8
COC(=O)C(CC(=O)c1ccc(Br)cc1)n1cccn1 (stereo unspecified)	none
